Broadly, the IC50 is the concentration needed to halve the response being measured.

In test [1] the test system is HepG2. Kind of test: Cytotoxicity against human HepG2 cells assessed as surviving fraction at 12.5 uM after 48 hrs by SRB assay relative to control. It is filed as functional. In a few lines:
(§1)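 Cells seeded at 10^4/well and allowed to attach for 24 h. Compounds dissolved in DMSO, diluted with saline, and added at 12.5, 25, 50 and 100 µM in triplicate wells. Exposure 48 h, 37 °C, 5% CO2. Cells then TCA-fixed and stained 30 min with 0.4% SRB in 1% acetic acid, washed four times with 1% acetic acid, and dye recovered in Tris-EDTA. Absorbance read and surviving fraction plotted against concentration to obtain IC50.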
On the technique in general: Sulforhodamine B stains cellular protein and so reports cell mass.

For test [2], the system named is HepG2. As to the kind of experiment: Cytotoxicity against human HepG2 cells assessed as surviving fraction at 25 uM after 48 hrs by SRB assay relative to control. It is filed as functional. In a few lines: as §1
For test [3], the system named is HepG2. As to the kind of experiment: Cytotoxicity against human HepG2 cells assessed as surviving fraction at 50 uM after 48 hrs by SRB assay relative to control. It is filed as functional. An outline of the steps: as §1
In test [4] the test system is HepG2. Kind of test: Cytotoxicity against human HepG2 cells assessed as surviving fraction at 100 uM after 48 hrs by SRB assay relative to control. It is filed as functional. In a few lines:
as §1

For test [5], the system named is HepG2. As to the kind of experiment: Cytotoxicity against human HepG2 cells assessed as cell viability after 48 hrs by SRB assay. It is filed as functional, cell-based. As to conditions: HepG2, 48 h. In a few lines:
as §1

Test [6] has as its system HepG2. Kind of test: Cytotoxicity against human HepG2 cells assessed as surviving fraction at 12.5 uM treated for 2 hrs followed by gamma irradiation of 8 Gy with dosage rate of 0.758 rad/sec for 17.73 mins measured after 48 hrs by SRB assay relative to control. It is filed as functional. In a few lines: (§2)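 Cells seeded at 10^4/well for 24 h, then given compound at 12.5, 25, 50 or 100 µM. After 2 h, a single 8 Gy γ-ray dose was delivered (0.758 rad/sec, 17.73 min). Cells fixed 48 h after irradiation and stained with 0.4% SRB in 1% acetic acid, read at 570 nm. Surviving fraction reported as mean ± standard error and analysed by 1-way ANOVA; IC50 taken from the survival curve.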

Test [7] has as its system HepG2. Kind of test: Cytotoxicity against human HepG2 cells assessed as surviving fraction at 25 uM treated for 2 hrs followed by gamma irradiation of 8 Gy with dosage rate of 0.758 rad/sec for 17.73 mins measured after 48 hrs by SRB assay relative to control. Format: functional. In a few lines:
as §2

Test [8] deals with HepG2. Kind of test: Cytotoxicity against human HepG2 cells assessed as surviving fraction at 50 uM treated for 2 hrs followed by gamma irradiation of 8 Gy with dosage rate of 0.758 rad/sec for 17.73 mins measured after 48 hrs by SRB assay relative to control. It is filed as functional. In a few lines: as §2
The test system of test [9] is HepG2. Kind of test: Cytotoxicity against human HepG2 cells assessed as surviving fraction at 100 uM treated for 2 hrs followed by gamma irradiation of 8 Gy with dosage rate of 0.758 rad/sec for 17.73 mins measured after 48 hrs by SRB assay relative to control. It is filed as functional. In a few lines: as §2
Test [10] relates to HepG2. As to the kind of experiment: Cytotoxicity against human HepG2 cells assessed as cell viability treated for 2 hrs followed by gamma irradiation of 8 Gy with dosage rate of 0.758 rad/sec for 17.73 mins measured after 48 hrs by SRB assay. Format: functional, cell-based. As to conditions: HepG2, light or radiation study. In a few lines: as §2
Test [11] relates to HepG2. Kind of test: Potency index, ratio of doxorubicin IC50 to compound IC50 for human HepG2 cells. It is filed as functional.

Turning to `CCOC(=O)c1c(-c2ccc(C)cc2)c(C#N)c(=O)n(/N=C(\C)c2ccc(NS(=O)(=O)c3ccc(Cl)cc3)cc2)c1N`, the Ratio in the test with HepG2 [1] was found to be 0.264; with HepG2 [2], 0.25; in the test on HepG2 [3] it was 0.214; with HepG2 [4], 0.107; with HepG2 [6], 0.18; in the test on HepG2 [7] it was 0.15. Besides, the Ratio in the test on HepG2 [8] is recorded as 0.12; in the test on HepG2 [9] it was 0.11. The half-maximal inhibitory concentration (IC50) in the test with HepG2 [5] was found to be 8.38 µM; with HepG2 [10] it was 7.3 µM.
In the case of `CCOC(=O)c1c(-c2ccc(OC)cc2)c(C#N)c(=O)n(/N=C(\C)c2ccc(NS(=O)(=O)c3ccc(Cl)cc3)cc2)c1N`, the Ratio is 0.651 in the test with HepG2 [1], 0.637 with HepG2 [2], 0.613 with HepG2 [3] and 0.147 with HepG2 [4]. For the same compound, in the test on HepG2 [5], the IC50 is 61.7 µM.
On to `CCOC(=O)c1c(-c2ccccc2Cl)c(C#N)c(=O)n(/N=C(\C)c2ccc(NS(=O)(=O)c3ccc(Cl)cc3)cc2)c1N`, for which the Ratio with HepG2 [1] was 0.488; in the test with HepG2 [2], 0.545; in the test with HepG2 [3], 0.342; in the test with HepG2 [4], 0.192. In the test on HepG2 [5], the half-maximal inhibitory concentration (IC50) was 11.4 µM.
`C/C(=N\NC(=O)C(C#N)C(=S)S)c1ccc(NS(=O)(=O)c2ccc(Cl)cc2)cc1` (stereo not given): the Ratio was 0.542 with HepG2 [1], 0.448 in the test with HepG2 [2], 0.387 in the test with HepG2 [3] and 0.248 with HepG2 [4]. The IC50 in the test with HepG2 [5] was determined as 17.5 µM.
On to `CCOC(=O)c1c(-c2cccc([N+](=O)[O-])c2)c(C#N)c(=O)n(/N=C(\C)c2ccc(NS(=O)(=O)c3ccc(Cl)cc3)cc2)c1N`, for which the Ratio turned out to be 0.661 with HepG2 [1], 0.524 in the test on HepG2 [2], 0.381 in the test on HepG2 [3] and 0.298 in the test on HepG2 [4]. Also, in the test on HepG2 [5], the concentration for half-maximal inhibition (IC50) amounted to 29.7 µM.
For `CCOC(=O)c1c(-c2ccc([N+](=O)[O-])cc2)c(C#N)c(=O)n(/N=C(\C)c2ccc(NS(=O)(=O)c3ccc(Cl)cc3)cc2)c1N` the same measures were 0.713, 0.586, 0.483, 0.212 and 41.1 µM.
On to `CCOC(=O)c1c(-c2ccccc2)c(C#N)c(=O)n(/N=C(\C)c2ccc(NS(=O)(=O)c3ccc(Cl)cc3)cc2)c1N`, for which the Ratio with HepG2 [1] was determined as 0.617; with HepG2 [2], 0.287; in the test on HepG2 [3], 0.212; in the test with HepG2 [4], 0.179. For the same compound, the 50% inhibitory concentration (IC50) with HepG2 [5] is 16.8 µM.
Take `C/C(=N\NC(=O)/C(C#N)=C/N(C)C)c1ccc(NS(=O)(=O)c2ccc(Cl)cc2)cc1`: the Ratio in the test with HepG2 [1] is 0.642; in the test on HepG2 [2], 0.386; with HepG2 [3], 0.311; in the test with HepG2 [4], 0.281. Moreover, the IC50 with HepG2 [5] amounted to 19.4 µM.
For `CSC(SC)=C(C#N)C(=O)N/N=C(\C)c1ccc(NS(=O)(=O)c2ccc(Cl)cc2)cc1` the same measures were 0.579, 0.44, 0.329, 0.266 and 19.4 µM.
On to `CCOC(=O)c1c(-c2ccc(Cl)cc2)c(C#N)c(=O)n(/N=C(\C)c2ccc(NS(=O)(=O)c3ccc(Cl)cc3)cc2)c1N`, for which the Ratio was determined as 0.555 in the test with HepG2 [1], 0.463 in the test on HepG2 [2], 0.394 with HepG2 [3] and 0.314 with HepG2 [4]. The IC50 in the test with HepG2 [5] was found to be 20.2 µM.
As to `CCOC(=O)c1c(-c2ccc3c(c2)OCO3)c(C#N)c(=O)n(/N=C(\C)c2ccc(NS(=O)(=O)c3ccc(Cl)cc3)cc2)c1N`, the Ratio in the test with HepG2 [1] was 0.691; in the test with HepG2 [2], 0.606; in the test with HepG2 [3] it was 0.373; with HepG2 [4] it was 0.134. Besides, the half-maximal inhibitory concentration (IC50) with HepG2 [5] stood at 37 µM.
For `CCO/C=C(\C#N)C(=O)N/N=C(\C)c1ccc(NS(=O)(=O)c2ccc(Cl)cc2)cc1` the same measures were 0.556, 0.406, 0.228, 0.222 and 16.8 µM.
On to `COc1cccc2c1C(=O)c1c(O)c3c(c(O)c1C2=O)C[C@@](O)(C(=O)CO)C[C@@H]3O[C@H]1C[C@H](N)[C@H](O)[C@H](C)O1` [DOXORUBICIN], for which the Ratio was 0.551 in the test on HepG2 [1], 0.48 in the test with HepG2 [2], 0.139 in the test on HepG2 [3] and 0.13 with HepG2 [4].
As for `CCOC(=O)c1c(/C=C/c2ccccc2)c(C#N)c(=O)n(/N=C(\C)c2ccc(NS(=O)(=O)c3ccc(Cl)cc3)cc2)c1N`, the Ratio in the test with HepG2 [1] is given as 0.414; in the test on HepG2 [2] it was 0.336; in the test with HepG2 [3], 0.275; in the test with HepG2 [4], 0.114. Besides, the IC50 with HepG2 [5] stood at 10.7 µM.
Turning to `CCOC(=O)c1c(-c2ccc(N(C)C)cc2)c(C#N)c(=O)n(/N=C(\C)c2ccc(NS(=O)(=O)c3ccc(Cl)cc3)cc2)c1N`, the Ratio in the test with HepG2 [1] was 0.653; in the test with HepG2 [2], 0.432; with HepG2 [3] it was 0.396; in the test with HepG2 [4] it was 0.196. The concentration for half-maximal inhibition (IC50) in the test with HepG2 [5] came out at 21 µM.
Taken in the same sequence, the figures for `CCOC(=O)c1c(-c2ccccc2OC)c(C#N)c(=O)n(/N=C(\C)c2ccc(NS(=O)(=O)c3ccc(Cl)cc3)cc2)c1N` were 0.489, 0.129, 0.105, 0.087 and 11.4 µM.
Regarding `C/C(=N\NC(=O)CC#N)c1ccc(NS(=O)(=O)c2ccc(Cl)cc2)cc1`, the Ratio with HepG2 [1] is reported as 0.18; in the test on HepG2 [2], 0.159; with HepG2 [3], 0.078; in the test on HepG2 [4], 0.064; in the test on HepG2 [6] it was 0.26; with HepG2 [7] it was 0.25. Also, the Ratio was determined as 0.12 with HepG2 [8] and 0.11 with HepG2 [9]. The results for the concentration for half-maximal inhibition (IC50) in the test with HepG2 [5] and with HepG2 [10] were 8 µM and 6.5 µM, respectively. Further, the “Ratio IC50” value in the test on HepG2 [11] was 4.
On to `CCOC(=O)c1c(-c2ccco2)c(C#N)c(=O)n(/N=C(\C)c2ccc(NS(=O)(=O)c3ccc(Cl)cc3)cc2)c1N`, for which the Ratio with HepG2 [1] was found to be 0.413; in the test on HepG2 [2], 0.367; in the test with HepG2 [3], 0.37; in the test with HepG2 [4] it was 0.342; with HepG2 [6], 0.32; in the test on HepG2 [7], 0.22. For the same compound, the Ratio with HepG2 [8] and in the test on HepG2 [9] was 0.1 in each case. Further, the figures for the IC50 in the test with HepG2 [5] and in the test with HepG2 [10] were 10.3 µM and 8.8 µM, respectively.

The values are drawn from ChEMBL document CHEMBL3804821, “Design and synthesis of some novel 4-Chloro-N-(4-(1-(2-(2-cyanoacetyl)hydrazono)ethyl)phenyl) benzenesulfonamide derivatives as anticancer and radiosensitizing agents” (Eur J Med Chem, 2016).
